Assay results pooled from the literature.
Compare with care: the assays were run in different laboratories.
UGT2B7: UDP-glucuronosyltransferase 2B7 (UGT2B7, Homo sapiens, UniProt P16662)
KCNH2: Voltage-gated inwardly rectifying potassium channel KCNH2 (KCNH2, Homo sapiens, UniProt Q12809)

| Compound | target | assay | test system | conditions | measurement | result |
| --- | --- | --- | --- | --- | --- | --- |
| CN(CCC(=O)O)C(=O)c1ccc2c(c1)CC[C@@H]1[C@@H]2CC[C@]2(C)C(c3cncc(F)c3)=CC[C@@H]12 | UGT2B7 | enzyme activity, inhibitor |  |  | IC50 | > 30 µM |
| O=c1c2ccccc2c(Cc2ccc(Cl)cc2)nn1C1CCCNCC1 (centres unmarked) | KCNH2 | ion current, inhibitor, patch clamp | HEK293 | 10 µM | inhibition | 97% |
| C[C@@H](Cn1ccc(-c2ccc(C#N)c(Cl)c2)n1)NC(=O)c1cc([C@@H](C)O)[nH]n1 | UGT2B7 | enzyme activity, inhibitor | human, liver microsomes |  | IC50 | > 100 µM |
| CC(C)=CCCC(C)c1ccc(C)cc1 (centres unmarked) | UGT2B7 | enzyme activity, inhibitor |  |  | IC50 | > 200 µM |
| C=C1CC[C@@H]2[C@](C)(CO[C@@H]3O[C@H](CO)[C@@H](O)[C@H](O)[C@H]3O)CCC[C@@]2(C)[C@@H]1CCC1=CCOC1=O | UGT2B7 | enzyme activity, inhibitor |  | 100 µM, pH 7.4 | inhibition | 42% |
| CON=C(N)c1ccc(-c2ccc(-c3ccc(C(N)=NOC)cc3)o2)cc1 | Cytochrome P450 4F2 (Homo sapiens, UniProt P78329) | enzyme activity, substrate |  |  | Km | 0.7 µM |
| O=C(Nc1cccc(C(F)(F)F)c1)N1CCN(c2cccc(C(F)(F)F)c2)CC1 | KCNH2 | ion current, inhibitor, patch clamp | HEK293 | 10 µM | inhibition | 85% |
| C=C1CC[C@@H]2[C@](C)(CO)[C@H](O)CC[C@@]2(C)[C@@H]1CCC1=CCOC1=O | UGT2B7 | enzyme activity, inhibitor |  | 100 µM, pH 7.4 | inhibition | 95% |
| CNC(=O)[C@@]12C[C@@H]1[C@@H](n1cnc3c(NCCc4ccc(O)c(OC)c4)nc(C#Cc4ccco4)nc31)[C@H](O)[C@@H]2O | KCNH2 | ion current, inhibitor |  | 10 µM | inhibition | > 50% |
| CC(=O)c1cc(C(=O)N[C@@H](C)Cn2ccc(-c3ccc(C#N)c(Cl)c3)n2)[nH]n1 | UGT2B7 | enzyme activity, inhibitor | human, liver microsomes |  | IC50 | > 50 µM |
| C=C1CCC2C(C)(CO)C(=O)CCC2(C)C1CCC1=CCOC1=O (centres unmarked) | UGT2B7 | enzyme activity, inhibitor |  |  | Ki | 4.2 µM |
